Measured values gathered from unrelated publications.
Each line is one published result; the experiments were not run side by side.
ABL1 T315I non-phosphorylated: Tyrosine-protein kinase ABL1, non-phosphorylated (ABL1, Homo sapiens, UniProt P00519, T315I)
ABL1 T315I phosphorylated: Tyrosine-protein kinase ABL1, phosphorylated (ABL1, Homo sapiens, UniProt P00519, T315I)
ABL1 Q252H phosphorylated: Tyrosine-protein kinase ABL1, phosphorylated (ABL1, Homo sapiens, UniProt P00519, Q252H)
ABL1 T315I: Tyrosine-protein kinase ABL1 (ABL1, Homo sapiens, UniProt P00519, T315I)
ABL1 F317I non-phosphorylated: Tyrosine-protein kinase ABL1, non-phosphorylated (ABL1, Homo sapiens, UniProt P00519, F317I)
ABL1 F317L phosphorylated: Tyrosine-protein kinase ABL1, phosphorylated (ABL1, Homo sapiens, UniProt P00519, F317L)
ABL1 F317L non-phosphorylated: Tyrosine-protein kinase ABL1, non-phosphorylated (ABL1, Homo sapiens, UniProt P00519, F317L)
ABL1 phosphorylated: Tyrosine-protein kinase ABL1, phosphorylated (ABL1, Homo sapiens, UniProt P00519)
ABL1 non-phosphorylated: Tyrosine-protein kinase ABL1, non-phosphorylated (ABL1, Homo sapiens, UniProt P00519)

| SMILES | target | test | conditions | remaining binding |
| --- | --- | --- | --- | --- |
| CNC(=O)[C@@H]1CC[C@@H](n2c(-c3ccc4cnccc4c3)nc3ccc(C(=O)NCc4cccc(C(N)=O)c4)cc32)C1 | ABL1 T315I non-phosphorylated | binding, competition with immobilised ligand | 1 µM | 100% |
| C[C@H](c1ccc(F)cc1)N(Cc1cccc(C(=O)O)c1)C(=O)c1cnc2ccccc2c1 | ABL1 T315I phosphorylated | cell-free assay, competition with immobilised ligand | 1 µM | 75% |
| CN1CCN(c2ccc(Nc3nccc(-c4ccccc4)n3)cc2C(F)(F)F)CC1 | Tyrosine-protein kinase ABL1 (ABL1, Homo sapiens, UniProt P00519, M351T) | binding | 10 µM | 15% |
| CN(c1nccc(-c2cnn3ncccc23)n1)C1CC1 | Tyrosine-protein kinase ABL1 (ABL1, Homo sapiens, UniProt P00519, F317I) | binding | 1 µM | 100% |
| COCCOc1nc(-c2ccc(Cl)nc2)nc2c1CN(C(=O)c1ncn3ccccc13)CC2 | Tyrosine-protein kinase ABL1, phosphorylated (ABL1, Homo sapiens, UniProt P00519, E255K) | binding, competition with immobilised ligand | 0.1 µM | 100% |
| COc1ncc2cc3ccccc3nc2c1C#N | ABL1 Q252H phosphorylated | cell-free assay, competition with immobilised ligand | 5 µM | 99% |
| CN(CCCC(F)(F)F)c1nccc(-c2cnn3ncccc23)n1 | ABL1 T315I | binding | 1 µM | 100% |
| O=C(c1ccc(Nc2ncc(Cl)c(-c3ccc(Cl)s3)n2)cc1)N1CCC(N2CCCC2)CC1 | ABL1 T315I phosphorylated | binding, competition with immobilised ligand | 1 µM | 1.1% |
| c1cncc(-c2cccc(Nc3nccc(NC4CCCCC4)n3)c2)c1 | ABL1 Q252H phosphorylated | binding, competition with immobilised ligand | 10 µM | 24% |
| CO[C@@H](C)c1c(Nc2ccc([C@H](N(C)C(=O)C3CCS(=O)(=O)CC3)C(F)(F)F)cc2)cnc2cc(Cl)nn12 | ABL1 F317I non-phosphorylated | binding, competition with immobilised ligand | 1 µM | 100% |
| O=C(NCC1CCOCC1)c1n[nH]cc1NC(=O)c1c(F)cccc1F | ABL1 F317L phosphorylated | binding, competition with immobilised ligand | 1 µM | 88% |
| Cc1cnc(Nc2ccc(C(=O)N3CCC(N4CCCC4)CC3)cc2)nc1-c1cc2ccccc2s1 | ABL1 F317L non-phosphorylated | binding, competition with immobilised ligand | 1 µM | 59% |
| C[C@@H](c1ccc(-n2cnc3c(N)ncnc32)cc1)N1CCc2nn(C)c(Cc3ccccc3)c2C1=O | ABL1 phosphorylated | binding, competition with immobilised ligand | 0.1 µM | 90% |
| N#Cc1ccc(Nc2ccc3[nH]c(=O)[nH]c3c2)c(Cl)c1 | ABL1 F317L non-phosphorylated | cell-free assay, competition with immobilised ligand | 1 µM | 100% |
| O=C(NCCCN1CCOCC1)c1ccc(Nc2ncc(Cl)c(-c3ccc(Cl)s3)n2)cc1 | Tyrosine-protein kinase ABL1, phosphorylated (ABL1, Homo sapiens, UniProt P00519, M351T) | binding, competition with immobilised ligand | 1 µM | 27% |
| COC(=O)Nc1nc2ccc(C(=O)c3ccccc3)cc2[nH]1 | ABL1 T315I phosphorylated | cell-free assay, competition with immobilised ligand | 10 µM | 3.2% |
| COc1cnc(Nc2cccc(S(N)(=O)=O)c2)nc1N1CCN(c2ccccc2)C(=O)C1 | ABL1 phosphorylated | binding, competition with immobilised ligand | 1 µM | 93% |
| CCS(=O)(=O)c1cc2cc(C[C@](O)(CC(C)(C)c3ccc(F)cc3C(N)=O)C(F)(F)F)[nH]c2cn1 | ABL1 F317L phosphorylated | cell-free assay, competition with immobilised ligand | 1 µM | 90% |

| SMILES | target | test | conditions | remaining binding |
| --- | --- | --- | --- | --- |
| O=C(c1ccc(Nc2nccc(-c3cc4ccccc4s3)n2)cc1)N1CCC(N2CCCC2)CC1 | ABL1 non-phosphorylated | binding, competition with immobilised ligand | 1 µM | 18% |
| N[C@H]1CCN(c2nccc(-c3cnn4ncccc34)n2)C1 | ABL1 T315I | binding | 1 µM | 88% |
| O=C(Nc1c[nH]nc1C(=O)NC1CCNCC1)c1cc(F)cc(F)c1 | ABL1 phosphorylated | binding, competition with immobilised ligand | 1 µM | 100% |
| CC1CCCN1c1nccc(-c2cnn3ncccc23)n1 (centres unmarked) | ABL1 non-phosphorylated | binding, competition with immobilised ligand | 1 µM | 97% |
| CCN1CCN(Cc2ccc(C(=O)Nc3ccc(C)c(Oc4ccc5c(c4)CC(=O)N5)c3)cc2C(F)(F)F)CC1 | Tyrosine-protein kinase ABL1, non-phosphorylated (ABL1, Homo sapiens, UniProt P00519, Q252H) | binding, competition with immobilised ligand | 1 µM | 3% |
| Nc1ncc2c(n1)-c1c([nH]c3ccc(C#CC4CC4)cc13)CCCC2 | ABL1 F317L non-phosphorylated | binding, competition with immobilised ligand | 1 µM | 63% |
| C=CC(=O)N1CCC(C(=O)NCC(=O)N2CCN(c3nc(-c4cnc(N)nc4C(F)F)nc(N4CCOCC4)n3)CC2)CC1 | Tyrosine-protein kinase ABL1, phosphorylated (ABL1, Homo sapiens, UniProt P00519, F317I) | binding, competition with immobilised ligand | 1 µM | 94% |
| O=c1nc(-c2ccccn2)sc2ccccc12 | ABL1 non-phosphorylated | binding, competition with immobilised ligand | 1 µM | 93% |
| c1cnn2ncc(-c3ccnc(N4CCC45COC5)n3)c2c1 | Tyrosine-protein kinase ABL1 (ABL1, Homo sapiens, UniProt P00519, Y253F) | binding | 1 µM | 59% |
| O=C(NCCCN1CCOCC1)c1ccc(Nc2nccc(-c3cc4ccccc4s3)n2)cc1 | ABL1 non-phosphorylated | binding, competition with immobilised ligand | 1 µM | 37% |
| CC(=O)N1CCC(c2ccc(C(=O)NC3=NCCN3)cc2C(F)(F)F)CC1 | ABL1 non-phosphorylated | cell-free assay, competition with immobilised ligand | 1 µM | 95% |
| F[C@@H]1CCN(c2nccc(-c3cnn4ncccc34)n2)C1 | ABL1 T315I | binding | 1 µM | 100% |
| COc1cnc(Nc2cccc(S(N)(=O)=O)c2)nc1N1CCN(c2ccccc2)CC1 | ABL1 Q252H phosphorylated | binding, competition with immobilised ligand | 1 µM | 72% |
| COc1ccnn2ncc(-c3ccnc(N(C)C)n3)c12 | Tyrosine-protein kinase ABL1 (ABL1, Homo sapiens, UniProt P00519, F317L) | binding | 1 µM | 85% |
| O=C(c1ccc(Nc2ncc(Cl)c(-c3cc4ccccc4s3)n2)cc1)N1CCC(N2CCCC2)CC1 | ABL1 T315I non-phosphorylated | binding, competition with immobilised ligand | 1 µM | 0.9% |
| CN(C(=O)c1ccccc1)c1cc(N(C)c2ccc3c(c2)CCc2ccc(C(=O)NCCN4CCOCC4)cc2C3=O)ccc1F | ABL1 F317I non-phosphorylated | binding, competition with immobilised ligand | 1 µM | 79% |
| C[C@H]1CCN(c2nccc(-c3cnn4ncccc34)n2)C1 | ABL1 phosphorylated | binding | 1 µM | 59% |
